# Only some compounds are listed: those with a hit (about 3% of all), similar ones and a draw of the others.
# T cruzi inh = blocks replication of Trypanosoma cruzi. T. cruzi beta-gal in NIH3T3, luminescence, 90 h. inhibition, % (test concentration not listed). 300,000 tested, 1.4% active. AID 1885;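 active = mean inhibition across valid replicates above about 55%, limit read from the data; inconclusive = mean below that limit but half or more replicates reach it; inactive = mean below it, under half of replicates reach it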;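 note: signal also drops with host cell toxicity which is not excluded here; 0% = plate median of DMSO wells and 100% = zero luminescence signal; higher percent means less beta-gal luminescence so fewer parasites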
#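 System – NIH/3T3 host cells with β-galactosidase reporter T. cruzi · Doses – single 50 nL compound addition per well in DMSO · Reagent – 5000 T. cruzi trypomastigotes/well · Medium – Low-serum DMEM with 2% FBS · Timing – ≥90 h infection period, 3 h prior cell attachment · Evaluation – parasite load inhibition, % · Technique – GalScreen luminescence, 60 min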
# HIF activator = HIF pathway transcriptional activation. 300,000 tested, 0.32% active. activation, % at 7.5 µM (by protocol). U2OS HRE-luciferase reporter, luminescence; normalized: DMSO 0%, desferrioxamine 100%. AID 1910;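 active = mean activation of at least 10% of the iron chelator positive control signal, with at least half of replicates also reaching 10%; inconclusive = mean and replicate majority disagree about reaching 10%; inactive = mean and most replicates under 10%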
# NRP1-CendR mod = modulators of CendR peptide binding to human neuropilin-1; 360,000 tested, 0.85% active; O14786; inhibition, % at 25 µM; AID 602438; FAM-RPARPAR peptide binding to NRP-1, fluorescence polarization;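 active = inhibition or corrected inhibition above about 18%, plus a signal ratio from 0.5 to 1.5, limit read from the data, passing the limit was not always enough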
# Target sequence (O14786 whole entry, looked up): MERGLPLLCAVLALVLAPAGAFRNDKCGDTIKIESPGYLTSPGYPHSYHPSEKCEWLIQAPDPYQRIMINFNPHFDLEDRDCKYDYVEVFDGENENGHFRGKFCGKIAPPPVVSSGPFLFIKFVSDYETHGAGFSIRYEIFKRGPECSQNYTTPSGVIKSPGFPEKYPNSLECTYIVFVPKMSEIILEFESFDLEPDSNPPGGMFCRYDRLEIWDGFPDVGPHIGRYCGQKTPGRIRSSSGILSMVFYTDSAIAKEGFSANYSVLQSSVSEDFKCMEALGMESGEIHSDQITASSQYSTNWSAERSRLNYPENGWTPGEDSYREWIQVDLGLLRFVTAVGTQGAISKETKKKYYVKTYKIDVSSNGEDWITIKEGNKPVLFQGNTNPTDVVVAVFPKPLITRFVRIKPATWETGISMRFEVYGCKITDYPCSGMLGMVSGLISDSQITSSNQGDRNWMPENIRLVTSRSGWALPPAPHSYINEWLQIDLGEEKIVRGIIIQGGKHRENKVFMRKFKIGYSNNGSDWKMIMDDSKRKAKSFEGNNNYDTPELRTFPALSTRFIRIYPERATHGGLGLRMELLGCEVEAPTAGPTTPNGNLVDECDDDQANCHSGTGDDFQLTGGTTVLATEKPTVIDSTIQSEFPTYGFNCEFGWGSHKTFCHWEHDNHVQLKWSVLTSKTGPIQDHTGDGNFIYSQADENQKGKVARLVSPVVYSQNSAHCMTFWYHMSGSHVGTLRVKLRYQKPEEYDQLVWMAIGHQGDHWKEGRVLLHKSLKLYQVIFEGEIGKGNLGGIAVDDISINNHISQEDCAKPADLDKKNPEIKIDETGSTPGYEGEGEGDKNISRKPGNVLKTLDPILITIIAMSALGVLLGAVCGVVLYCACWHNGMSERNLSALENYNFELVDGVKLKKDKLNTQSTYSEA
# AI-2 QS modul = Vibrio harveyi AI-2 quorum sensing modulation; AID 2094; Vibrio harveyi JMH597 AI-2 luminescence/OD600 ratio, 9 h; stronger effect = lower value; strain lacks LuxN and CqsS sensors; 0 = neutral-control median; activity change, % at 7.5 µM; 300,000 tested, 0.4% active; in the data active = activity change below about -75%, passing the limit was not always enough; inconclusive = no clear call, values can overlap the other calls;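 note: luminescence divided by OD600 gain over 9 h not by final OD600 alone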
# Yeast superoxide = lowers age-related superoxide in aged yeast cells; S. cerevisiae aged cells, superoxide DHE fluorescence; stronger effect = lower value; superoxide response (% of plate mean), % at 10 µM; 330,000 tested, 0.18% active; AID 2690;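 active = superoxide response under a set limit, about three screen SD below normal, cut at about 65% in these data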;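 note: yeast aged for seven days with compound at 30 °C before DHE staining; 100% = average MFI of all compound-treated wells on the plate with controls excluded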
# V-ATPase pHluor = yeast V-ATPase proton transport regulation by pHLuorin. S. cerevisiae, pHLuorin cytosolic pH fluorescence. response, % at 10 µM. 350,000 tested, 0.37% active; in the data active = response mostly above about 7.3%, no sharp cut-off; inactive = mostly below about 5.4%; note: actives read high
# JMH597 growth = retest: inhibitors of Vibrio harveyi JMH597 growth; shares compounds with AI-2 QS modul; 750 tested, 1% active; OD600 absorbance, 9 h; lacks LuxN and CqsS sensors; growth inhibition, % at 7.5 µM;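 active = every replicate shows growth inhibition above 50%; inconclusive = at least half, but not all, replicates pass that cutoff; inactive = fewer than half of replicates pass it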
# BB721 const-QS lum = retest counter-screen: luminescence loss in constitutive-on quorum sensing strain BB721. shares compounds with AI-2 QS modul. Vibrio harveyi BB721 luminescence, 9 h. inhibition, % at 7.5 µM. 750 tested, 95% active;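 active = inhibition above about 80% in every replicate, not just on average, limit read from the data; inconclusive = at least half of replicates past the limit, but not all; inactive = fewer than half of replicates past the limit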
# BB721 growth rt = retest: inhibitors of Vibrio harveyi BB721 growth; shares compounds with AI-2 QS modul; OD600 absorbance, 9 h; growth inhibition, % at 7.5 µM; 750 tested, 3% active; AID 2728;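 active = every replicate shows growth inhibition above 50%; inconclusive = at least half but not all replicates above 50% inhibition; inactive = under half of replicates above 50% inhibition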
# JMH597 AI-2 mod = Vibrio harveyi AI-2 signaling luminescence modulation – JMH597 strain, confirmation. Vibrio harveyi JMH597 AI-2 quorum sensing luminescence, 9 h; luxN and CqsS knockout, AI-2 only. shares compounds with AI-2 QS modul. inhibition, % at 7.5 µM. 750 tested, 97% active;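 active = every replicate shows more than 75% inhibition of signal versus neutral control wells; inconclusive = half to three quarters of replicates exceed 75% inhibition; inactive = fewer than half of replicates exceed 75% inhibition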
# An asterisk follows results filed as active; ? = inconclusive; nt = no result shown.
SMILES,T cruzi inh,HIF activator,NRP1-CendR mod,AI-2 QS modul,Yeast superoxide,V-ATPase pHluor,JMH597 growth,BB721 const-QS lum,BB721 growth rt,JMH597 AI-2 mod
CC(C)c1ccc(S(=O)(=O)N2CCN(C(=S)NCc3ccco3)CC2)cc1,5.9,-0.5,-9.5,-96.3*,105.7,-1.5,32.1,99.8*,-39.5,99.9*
CN(C)S(=O)(=O)c1cccc(NC(=S)N/N=C/c2cc(Br)ccc2O)c1,57.1*,47.0*,-39.5,338.0,88.6,-1.1,nt,nt,nt,nt
CN1C(C(=O)NCc2cccc(C(F)(F)F)c2)CC2Cn3c(nc4cc5ccccc5cc43)C21 (centres undefined),15.5,-0.1,-5.0,6.4,81.6,1.5,nt,nt,nt,nt
O=C(NCCCn1ccnc1)c1ccc(Br)s1,42.9,-0.7,12.9,26.5,95.0,0.5,nt,nt,nt,nt
CCc1ccc(S(=O)(=O)/N=C2\C=C(Nc3ccc(O)cc3)C(=O)c3ccccc32)cc1,52.1,-7.3,15.9,-1.5,104.4,-0.6,nt,nt,nt,nt
COc1ccc2sc(-c3ccccc3OC)c(-c3ccc(OCCN(C)C)cc3)c2c1,nt,nt,4.1,nt,104.9,-1.2,nt,nt,nt,nt
CN(c1ccc(OCC(=O)N2CCCC2)cc1)S(=O)(=O)c1ccc(Cl)cc1,nt,nt,2.2,nt,89.2,-0.7,nt,nt,nt,nt
CCc1ccc(S(=O)(=O)Nc2ccc(Br)cn2)cc1,6.6,-0.8,12.9,?,103.4,-1.7,21.6,-10.5,1.0,94.8*
CCOc1ccc(NC(=O)CN2C(=O)CSC(C)C2=O)cc1 (centres undefined),-0.2,0.5,13.6,-78.3*,129.6,3.7,16.4,91.3*,9.6,93.3*
CCOC(=O)c1nn(-c2ccccc2)c(C)c1C(C)=O,-5.5,-0.1,10.9,15.8,83.5,-0.6,nt,nt,nt,nt
CCc1ccc(CCC(=O)Nc2ccc(C(C)=O)cc2)o1,0.4,-0.6,-1.1,-94.0*,80.5,-1.7,7.7,98.4*,-14.8,99.2*
CCOc1ccc(NC(=O)CN2C(=O)NC(CCSC)C2=O)cc1 (centres undefined),-8.8,-0.4,10.2,-78.7*,100.0,-0.5,7.6,90.8*,6.9,93.8*
CCc1ccc(CCC(=O)Nc2ccc(Br)cc2)o1,12.0,-0.3,-8.8,-91.4*,88.5,-1.1,-19.7,95.0*,-26.1,97.1*
Cn1cc(S(=O)(=O)NCc2ccc(F)cc2)c(=O)n(C)c1=O,-6.6,-0.1,-0.1,16.1,103.3,2.6,nt,nt,nt,nt
Cc1c(-n2c(SCC(=O)NC(C)C(C)C)nc3ccccc3c2=O)c(=O)n(-c2ccccc2)n1C (centres undefined),-4.8,-0.1,-7.4,12.6,91.5,1.2,nt,nt,nt,nt
COc1cc2c(cc1OC)CN(C(=O)c1cc(COc3ccccc3SC)on1)CC2,nt,nt,-13.8,nt,nt,-0.3,nt,nt,nt,nt
Cc1ccc(OCc2ccc(C(=O)Nc3nccs3)o2)cc1C,-7.6,-0.4,-0.2,7.3,104.4,-2.7,nt,nt,nt,nt
O=C(NCCc1c[nH]c2ccccc12)c1ccc(Cl)cc1,1.1,1.4,-1.1,-84.7*,104.0,4.9,0.0,93.5*,24.4,95.0*
Cc1ccc(S(C)(=O)=O)cc1S(=O)(=O)Nc1ccccc1,1.5,2.1,3.4,-4.2,105.1,-1.6,nt,nt,nt,nt
CC(C)C(NS(=O)(=O)c1cccc2nsnc12)C(=O)NCc1ccc2c(c1)OCO2 (centres undefined),-0.9,-0.4,-0.8,11.0,93.1,2.0,nt,nt,nt,nt
CCCn1c(=S)[nH]c2cc(C(=O)N3CCc4ccccc43)ccc2c1=O,8.0,-0.2,-8.1,?,80.3,1.4,-4.3,84.8*,-10.5,88.7*
Cc1ccsc1C(=O)NCCc1c[nH]c2ccccc12,-0.2,1.8,9.4,-82.4*,84.8,1.2,5.0,91.9*,-6.4,94.2*
O=C(COC(=O)c1ccc(O)cc1)Nc1cccc(S(=O)(=O)NC2=NCCC2)c1,nt,nt,-4.8,nt,91.5,-0.5,nt,nt,nt,nt
CCc1cccc(NC(=O)CN(C)S(=O)(=O)c2cccc3nsnc23)c1,11.1,-0.4,7.8,54.1,110.6,-0.6,nt,nt,nt,nt
CCc1ccc(CN2CCC(n3nccc3NC(=O)c3ccccc3C)CC2)cc1,?,-10.9,3.8,23.2,92.6,-3.0,nt,nt,nt,nt
SMILES,T cruzi inh,HIF activator,NRP1-CendR mod,AI-2 QS modul,Yeast superoxide,V-ATPase pHluor,JMH597 growth,BB721 const-QS lum,BB721 growth rt,JMH597 AI-2 mod
CN1CCN(S(=O)(=O)c2ccc(Oc3ccc(Br)cc3F)nc2)CC1,8.2,-0.6,5.7,-83.9*,111.4,-0.2,6.0,81.6*,-29.5,98.7*
O=C(Nc1ccc(Cl)c(Cl)c1)Nc1nc(-c2ccccc2)cs1,64.0*,0.4,2.3,37.9,118.8,0.5,nt,nt,nt,nt
Cc1ccc(CCC(=O)Nc2ccc(Cl)cc2)o1,-8.9,-0.5,2.1,-86.6*,101.2,1.1,23.5,91.3*,8.7,93.5*
Cc1ccccc1-c1nnc(SCc2ccc(F)cc2)o1,8.5,1.1,1.1,-92.0*,101.2,-3.5,24.0,96.8*,69.3,97.3*
Oc1ccc(/C=N/Nc2cc(N3CCCC3)nc(N3CCCC3)n2)cc1,52.9,-0.3,3.5,32.3,94.7,-2.8,nt,nt,nt,nt
CN1CCN(S(=O)(=O)c2ccc(Oc3ccc(F)cc3Br)nc2)CC1,10.9,-0.2,1.0,18.6,98.9,1.3,nt,nt,nt,nt
CN(C)CCN1C(=O)c2cccc3cc([N+](=O)[O-])cc(c23)C1=O,nt,nt,3.2,nt,nt,-2.1,nt,nt,nt,nt
COc1ccc(NC(=O)CN(C)C(=O)/C=C/c2cn(-c3ccccc3)nc2-c2ccc(F)cc2)cc1,16.6,0.9,0.0,14.0,91.6,-1.0,nt,nt,nt,nt
CC1CC(=O)N(CC(=O)Nc2ccc(Br)cc2)c2ccccc2S1(=O)=O (centres undefined),14.9,0.2,-7.0,-83.1*,115.8,3.5,-15.0,95.8*,-16.6,96.9*
C(=C\c1ccccc1)/CSc1nnc(-c2cccnc2)o1,5.9,0.5,6.7,-89.4*,112.2,-3.6,18.7,95.3*,-0.9,97.5*
CC(C)(C)c1ccc(/C=C/C(=O)N2CCCCC2)cc1,-16.5,-0.3,-6.0,-85.8*,nt,4.2,12.4,94.5*,12.6,96.7*
C=CCOn1c(=O)c(-c2ccc(Cl)cc2)[n+]([O-])c2ccccc21,-10.4,1.1,1.0,14.5,nt,-2.1,nt,nt,nt,nt
O=C(NCCc1c[nH]c2ccccc12)C(=O)c1c[nH]c2ccccc12,19.0,-0.3,5.4,-90.1*,95.6,0.7,24.9,95.7*,5.9,97.3*
O=C(NCCc1c[nH]c2ccccc12)c1ccc(F)cc1F,1.0,3.8,-3.2,-82.2*,78.7,-1.1,14.8,95.2*,11.7,96.7*
CCn1c(SCC(=O)NC2CCS(=O)(=O)C2)nnc1-c1ccccc1 (centres undefined),-11.4,-0.8,6.4,15.7,102.4,-0.2,nt,nt,nt,nt
CSCCC1NC(=O)N(CC(=O)Nc2ccc(-c3ccccc3)cc2)C1=O (centres undefined),9.1,0.9,-7.7,-82.7*,95.2,-6.7,-21.7,85.1*,-5.3,90.8*
CN(CCCNC(=O)c1cccn2c(=O)c3ccccc3nc12)Cc1ccccc1,48.4,0.1,-9.3,0.3,103.1,0.3,nt,nt,nt,nt
O=C1CN(C(=O)COc2ccc(Cl)c(Cl)c2)c2ccccc2N1,nt,nt,-4.7,nt,nt,0.7,nt,nt,nt,nt

# Bioassay records as filed in PubChem.
